Laboratory results taken from ChEMBL document CHEMBL2412956, “Synthesis and biological activity evaluation of 5-pyrazoline substituted 4-thiazolidinones” (Eur J Med Chem, 2013).

Assays:
Assay type in all cases: functional
RPMI-8226 [1] = test: Cytotoxicity against human RPMI8226 cells assessed as cell growth at 10 uM after 48 hrs by SRB assay relative to control; settings: RPMI-8226, 48 h, read-out: Activity
Summary of the method: (§1)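 This was the NCI primary screen, with compound added once at 10⁻⁵ M and cultures incubated for 48 h. The endpoint was sulforhodamine B protein staining. Results are expressed as percent growth of treated cells relative to untreated control cells.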

SR [2] = test: Cytotoxicity against human SR cells assessed as cell growth at 10 uM after 48 hrs by SRB assay relative to control; settings: read-out: Activity
Summary of the method: (§2)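 Single-dose NCI screen: compound at 10⁻⁵ M added to tumor cell cultures and incubated for 48 h. The SRB protein-binding dye end point was read spectrophotometrically. Results are percent growth of treated cells relative to untreated controls.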

K562 [3] = test: Cytotoxicity against human K562 cells assessed as cell growth at 10 uM after 48 hrs by SRB assay relative to control; settings: K562, 48 h, read-out: Activity; summary of the method: as §1
LOX IMVI [4] = test: Cytotoxicity against human LOXIMVI cells assessed as cell growth at 10 uM after 48 hrs by SRB assay relative to control; settings: read-out: Activity; summary of the method: as §1
T47D = test: Cytotoxicity against human T47D cells assessed as cell growth at 10 uM after 48 hrs by SRB assay relative to control; settings: read-out: Activity; summary of the method: as §2
SF-295 [5] = test: Cytotoxicity against human SF295 cells after 48 hrs by SRB assay; settings: SF-295, 48 h
Summary of the method: (§3)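 This was the NCI 60-cell-line five-dose screen, using 10-fold dilutions from 100 to 0.01 μM and continuous 48-h exposure. Growth was read by sulforhodamine B protein staining relative to time-zero and untreated controls. […] Where an endpoint was not reached, the value was given as beyond the range tested.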

KM12 [6] = test: Cytotoxicity against human KM12 cells assessed as cell growth at 10 uM after 48 hrs by SRB assay relative to control; settings: KM12, 48 h, read-out: Activity; summary of the method: as §1
CCRF-CEM [7] = test: Cytotoxicity against human CCRF-CEM cells assessed as cell growth at 10 uM after 48 hrs by SRB assay relative to control; settings: read-out: Activity; summary of the method: as §1
HCT-116 = test: Cytotoxicity against human HCT116 cells after 48 hrs by SRB assay; settings: HCT-116, 48 h; summary of the method: as §3
SF-295 [8] = test: Cytotoxicity against human SF295 cells assessed as cell growth at 10 uM after 48 hrs by SRB assay relative to control; settings: SF-295, 48 h, read-out: Activity; summary of the method: as §1
MOLT-4 = test: Cytotoxicity against human MOLT4 cells assessed as cell growth at 10 uM after 48 hrs by SRB assay relative to control; settings: MOLT-4, 48 h, read-out: Activity; summary of the method: as §1
RXF 393 = test: Cytotoxicity against human RXF393 cells assessed as cell growth at 10 uM after 48 hrs by SRB assay relative to control; settings: RXF 393, 48 h, read-out: Activity; summary of the method: as §1
PC-3 [9] = test: Cytotoxicity against human PC3 cells assessed as cell growth at 10 uM after 48 hrs by SRB assay relative to control; settings: PC-3, 48 h, read-out: Activity; summary of the method: as §1
OVCAR-3 [10] = test: Cytotoxicity against human OVCAR3 cells after 48 hrs by SRB assay; settings: OVCAR-3, 48 h; summary of the method: as §3
HOP-92 = test: Cytotoxicity against human HOP92 cells assessed as cell growth at 10 uM after 48 hrs by SRB assay relative to control; settings: HOP-92, 48 h, read-out: Activity; summary of the method: as §1
PC-3 [11] = test: Cytotoxicity against human PC3 cells after 48 hrs by SRB assay; settings: PC-3, 48 h; summary of the method: as §3
OVCAR-3 [12] = test: Cytotoxicity against human OVCAR3 cells assessed as cell growth at 10 uM after 48 hrs by SRB assay relative to control; settings: OVCAR-3, 48 h, read-out: Activity; summary of the method: as §1
DU-145 = test: Cytotoxicity against human DU145 cells after 48 hrs by SRB assay; settings: DU-145, 48 h; summary of the method: as §3
K562 [13] = test: Cytotoxicity against human K562 cells after 48 hrs by SRB assay; settings: K562, 48 h; summary of the method: as §3
HL-60(TB) [14] = test: Cytotoxicity against human HL-60(TB) cells assessed as cell growth at 10 uM after 48 hrs by SRB assay relative to control; settings: HL-60, 48 h, read-out: Activity; summary of the method: as §1
MCF7 = test: Cytotoxicity against human MCF7 cells assessed as cell growth at 10 uM after 48 hrs by SRB assay relative to control; settings: MCF7, 48 h, read-out: Activity; summary of the method: as §1
HL-60(TB) [15] = test: Cytotoxicity against human HL-60(TB) cells after 48 hrs by SRB assay; settings: HL-60, 48 h; summary of the method: as §3
UACC-62 = test: Cytotoxicity against human UACC62 cells after 48 hrs by SRB assay; settings: UACC-62, 48 h
Summary of the method: (§4)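 NCI 60-cell-line panel, five 10-fold concentrations from 100 μM to 0.01 μM (10⁻⁴ to 10⁻⁸ M) with 48-h continuous exposure. Growth was read by SRB protein staining against time-zero and untreated controls. […] Values beyond the tested range are expressed as greater or less than the limit.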

MDA-MB-435 = test: Cytotoxicity against human MDA-MB-435 cells after 48 hrs by SRB assay; settings: MDA-MB-435, 48 h; summary of the method: as §3
786-0 = test: Cytotoxicity against human 786-0 cells after 48 hrs by SRB assay; settings: 786-0, 48 h; summary of the method: as §3
HOP-62 = test: Cytotoxicity against human HOP62 cells after 48 hrs by SRB assay; settings: HOP-62, 48 h; summary of the method: as §3
LOX IMVI [16] = test: Cytotoxicity against human LOXIMVI cells after 48 hrs by SRB assay; summary of the method: as §3
HCT-15 = test: Cytotoxicity against human HCT15 cells after 48 hrs by SRB assay; settings: HCT-15, 48 h; summary of the method: as §3
RPMI-8226 [17] = test: Cytotoxicity against human RPMI8226 cells after 48 hrs by SRB assay; settings: RPMI-8226, 48 h; summary of the method: as §3
CCRF-CEM [18] = test: Cytotoxicity against human CCRF-CEM cells after 48 hrs by SRB assay; summary of the method: as §3
SR [19] = test: Cytotoxicity against human SR cells after 48 hrs by SRB assay; summary of the method: as §4
U-251 = test: Cytotoxicity against human U251 cells after 48 hrs by SRB assay; settings: U-251, 48 h; summary of the method: as §4
KM12 [20] = test: Cytotoxicity against human KM12 cells after 48 hrs by SRB assay; settings: KM12, 48 h; summary of the method: as §3
NCI-H460 = test: Cytotoxicity against human NCI-H460 cells after 48 hrs by SRB assay; settings: NCI-H460, 48 h; summary of the method: as §3

Question: What does the source list for `COc1ccc(C2CC(c3ccccc3)=NN2C(=O)/C=C2\SC(=O)NC2=O)cc1` (centres undefined)?
Answer: growth at 10 µM (RPMI-8226 [1]): 58.9%; growth at 10 µM (SR [2]): 39.1%; growth at 10 µM (K562 [3]): 58.2%; growth at 10 µM (LOX IMVI [4]): 55.7%

Question: Which growth at 10 µM (T47D) does the source give for `COc1ccc(C2=NN(C(=O)/C=C3\SC(=O)NC3=O)C(c3ccccc3O)C2)cc1` (centres undefined) here?
Answer: 38%

Question: And the GI50 (SF-295 [5])?
Answer: 2990 nM

Question: And the TGI (SF-295 [5])?
Answer: 10 µM

Question: And the growth at 10 µM (KM12 [6])?
Answer: 29.9%

Question: What about the growth at 10 µM (CCRF-CEM [7]) of the same molecule?
Answer: 19.5%

Question: What about the GI50 (HCT-116) of the same molecule?
Answer: 4.56 µM

Question: And the TGI (HCT-116)?
Answer: 16.4 µM

Question: What about the growth at 10 µM (SF-295 [8]) of the same molecule?
Answer: -13.4%

Question: What about the growth at 10 µM (MOLT-4) of the same molecule?
Answer: 16.5%

Question: And the growth at 10 µM (RXF 393)?
Answer: 31.4%

Question: What about the growth at 10 µM (PC-3 [9]) of the same molecule?
Answer: 33.6%

Question: And the GI50 (OVCAR-3 [10])?
Answer: 3.17 µM

Question: What about the TGI (OVCAR-3 [10]) of the same molecule?
Answer: 11 µM

Question: What about the growth at 10 µM (HOP-92) of the same molecule?
Answer: 37.8%

Question: And the GI50 (PC-3 [11])?
Answer: 4.63 µM

Question: And the TGI (PC-3 [11])?
Answer: 44.4 µM

Question: And the growth at 10 µM (OVCAR-3 [12])?
Answer: 36.4%

Question: And the GI50 (DU-145)?
Answer: 4.64 µM

Question: What about the TGI (DU-145) of the same molecule?
Answer: 18.4 µM

Question: And the GI50 (K562 [13])?
Answer: 4.58 µM

Question: What about the TGI (K562 [13]) of the same molecule?
Answer: 100 µM

Question: What about the growth at 10 µM (HL-60(TB) [14]) of the same molecule?
Answer: -27.3%

Question: And the growth at 10 µM (MCF7)?
Answer: 30.3%

Question: And the GI50 (HL-60(TB) [15])?
Answer: 3.35 µM

Question: What about the TGI (HL-60(TB) [15]) of the same molecule?
Answer: 9.14 µM

Question: And the GI50 (UACC-62)?
Answer: 2830 nM

Question: And the TGI (UACC-62)?
Answer: 9.28 µM

Question: And the GI50 (MDA-MB-435)?
Answer: 3.91 µM

Question: What about the TGI (MDA-MB-435) of the same molecule?
Answer: 31.7 µM

Question: What about the GI50 (786-0) of the same molecule?
Answer: 2960 nM

Question: And the TGI (786-0)?
Answer: 13.5 µM

Question: And the GI50 (HOP-62)?
Answer: 4.85 µM

Question: What about the TGI (HOP-62) of the same molecule?
Answer: 19.8 µM

Question: And the GI50 (LOX IMVI [16])?
Answer: 3.21 µM

Question: And the TGI (LOX IMVI [16])?
Answer: 17.9 µM

Question: And the GI50 (HCT-15)?
Answer: 4.85 µM

Question: What about the TGI (HCT-15) of the same molecule?
Answer: 24.6 µM

Question: What about the GI50 (RPMI-8226 [17]) of the same molecule?
Answer: 2120 nM

Question: And the TGI (RPMI-8226 [17])?
Answer: 6.91 µM

Question: And the GI50 (CCRF-CEM [18])?
Answer: 2850 nM

Question: And the TGI (CCRF-CEM [18])?
Answer: 11.3 µM

Question: What about the GI50 (SR [19]) of the same molecule?
Answer: 2850 nM

Question: And the TGI (SR [19])?
Answer: 9.02 µM

Question: What about the growth at 10 µM (K562 [3]) of the same molecule?
Answer: 33.2%

Question: What about the GI50 (U-251) of the same molecule?
Answer: 4.29 µM

Question: What about the TGI (U-251) of the same molecule?
Answer: 16.6 µM

Question: And the GI50 (KM12 [20])?
Answer: 4.76 µM

Question: And the TGI (KM12 [20])?
Answer: 15.3 µM

Question: What about the GI50 (NCI-H460) of the same molecule?
Answer: 4.18 µM

Question: And the TGI (NCI-H460)?
Answer: 18.7 µM
